# Measurements collected from several papers.
# Protocols differ between the studies behind these lines.
# Target: Serine/threonine-protein kinase N1 (PKN1, Homo sapiens, UniProt Q16512)
Structure (SMILES),assay,conditions,quantity,result
COc1ccc(-c2cc3nccn3c(Nc3ncccc3C(N)=O)n2)cc1OC.Cl,"enzyme activity, inhibitor",1 µM,activity vs control,50%
Cc1c(NC(=O)c2cc(C(N)=O)nc3cc(F)ccc23)c(C(F)(F)F)nn1Cc1ccc(C(C)(C)C)cc1,"cell-free assay, competition with immobilised ligand",1 µM,remaining binding,100%
COc1cc2ncnc(Nc3ccc(Oc4ccccc4)cc3C)c2cc1OC,"enzyme activity, inhibitor",1 µM,inhibition,4%
COc1cc(Cl)c(C(=O)N[C@@H](CN[C@H]2CC[C@@H](N)CC2)Cc2ccc(C#N)cc2)cc1-c1ccc(CN[C@H](C)c2ccc(C)cc2)o1,"enzyme activity, inhibitor",1 µM,remaining activity,108%
COc1ncc(Nc2ncc([C@@H](C)N3CCN(S(C)(=O)=O)CC3)cc2-c2nc(C)nc(N)n2)cc1F,"enzyme activity, inhibitor",1 µM,activity vs control,94%
O=S(=O)(c1cccc2cnccc12)N1CCCNCC1,cell-free assay,0.5 µM,remaining signal,40.5%
O=C(NC[C@@H]1[C@H]2CN(C(=O)OCc3cc(C(F)(F)F)cc(C(F)(F)F)c3)C[C@@H]12)c1ccc2[nH]nnc2c1,"cell-free assay, competition with immobilised ligand",1 µM,remaining binding,100%
Cc1c[nH]c2nc(Nc3ccc(N4CCN(C)CC4)c(F)c3)nc(-c3cccc(CC#N)c3)c12,"enzyme activity, inhibitor",1 µM,activity vs control,19%
O=C1NC(=O)c2cc(Nc3ccc(F)cc3)c(Nc3ccc(F)cc3)cc21,cell-free assay,0.5 µM,remaining signal,97.7%
Cl.Cl.O=C(NCCCNc1nc(Nc2cccc(CN3CCOCC3)c2)ncc1C1CC1)C1CCC1,"enzyme activity, inhibitor",1 µM,activity vs control,52%
Cn1c2c(Cl)c(Cl)ccc2c2cc[nH]c(=O)c21,"thermal stability, DSF",10 µM,ΔTm,0.9 °C
N#CCCc1ccc2c(c1)-c1[nH]c3ccc([N+](=O)[O-])cc3c1CC(=O)N2,cell-free assay,0.5 µM,remaining signal,78%
O=C(Nc1cnn(-c2csc(C(=O)NC3COC3)c2)c1)Nc1c(F)cccc1Cl,"enzyme activity, inhibitor",5 µM,remaining activity,96.5%
C#Cc1cccc(Nc2ncnc3cc(OCCOC)c(OCCOC)cc23)c1,cell-free assay,0.5 µM,remaining signal,108%
CCN1CCC2(CC1)NC(=O)c1c(c3ccc(Cl)c(Cl)c3n1C)C2C#N (racemic),"thermal stability, DSF",10 µM,ΔTm,1 °C
Cn1cncc1C1=CN(c2ncnc3[nH]cnc23)CCS1,"enzyme activity, inhibitor, radiometric",50 nM,inhibition,18.8%
COc1cc(-c2cc(-c3ccc(N4CCNCC4)cc3)cnc2C)cc(OC)c1OC,"enzyme activity, inhibitor",0.1 µM,inhibition,10%
CN1CCC2(CC1)NC(=O)c1c(c3ccc(Cl)c(Cl)c3n1C)C2C#N (racemic),"thermal stability, DSF",10 µM,ΔTm,1 °C
CN(C)C1CCN(CC#Cc2nn(C3CCCC3)c3nc(NCc4ccccc4)ncc23)C1 (centres unmarked),"enzyme activity, inhibitor, FRET",1 µM,inhibition,1%
FC(F)(F)c1ccc2c(c1)nc(-c1cccnc1)n2C1CC1,"cell-free assay, competition with immobilised ligand",1 µM,remaining binding,100%
CS(=O)(=O)Nc1cccc(-c2csc(NC(=O)CSc3nc4nccnc4c(=O)n3CCc3ccccc3)n2)c1,"enzyme activity, inhibitor",10 µM,inhibition,-5%
C[C@H]1CCN(c2nccc(-c3cnn4ncccc34)n2)C1,binding,1 µM,remaining binding,100%
CC(C)(C)c1nc(-c2cccc(NS(=O)(=O)c3c(F)cccc3F)c2F)c(-c2ccnc(N)n2)s1,"enzyme activity, inhibitor, radiometric",1 µM,remaining activity,101%
CC/C(=N\NC(=O)NCc1cccc(O)c1)c1ccc(O)c(C)c1O,"enzyme activity, inhibitor",0.1 µM,inhibition,29.1%
CC(=O)c1cnc2ccc(-c3cc(Cl)c(O)c(Cl)c3)nc2c1N[C@H]1CC[C@H](CN(C)C)CC1,"enzyme activity, inhibitor",1 µM,activity vs control,0%
c1ccc(CNc2nc(N3CCOc4ccccc43)nc3c2CCCC3)cc1,"target engagement in cells, inhibitor, chemoproteomics",20 mM,inhibition,1.6%
CS(=O)(=O)NCC[C@H](NC(=O)c1cncc2c1cnn2-c1ccc(F)cc1)c1ccnc(S(C)(=O)=O)c1,"cell-free assay, competition with immobilised ligand",1 µM,remaining binding,100%
Cc1ccc(C(=O)Nc2ccc(CN3CCN(C)CC3)c(C(F)(F)F)c2)cc1C#Cc1cnc2cccnn12,"enzyme activity, inhibitor",23.5 nM,remaining activity,100%
CC(=O)C1=C(C)N(c2cccc(C(F)(F)F)c2)C(=O)N[C@@H]1c1ccc(C#N)nc1,"cell-free assay, competition with immobilised ligand",1 µM,remaining binding,71.1%
O=C(Nc1cnn2ccc(N3CCC[C@@H]3c3cc(F)ccc3F)nc12)N1CC[C@H](O)C1,"enzyme activity, inhibitor",1 µM,activity vs control,94%
COc1cc2c(Nc3ccc(Br)cc3F)ncnc2cc1OCC1CCN(C)CC1,cell-free assay,0.5 µM,remaining signal,103%
CN(C(=O)c1ccccc1)c1cc(N(C)c2ccc3c(c2)CCc2ccc(C(=O)NCCN4CCOCC4)cc2C3=O)ccc1F,"cell-free assay, competition with immobilised ligand",1 µM,remaining binding,100%
Nc1cc(N)c(N)cc1N,"enzyme activity, inhibitor",1 µM,activity vs control,72%
CCCS(=O)(=O)Nc1ccc(F)c(C(=O)c2c[nH]c3ncc(-c4ccc(Cl)cc4)cc23)c1F,"enzyme activity, inhibitor",1 µM,inhibition,< 10%
O=C(NCc1ncc(C(F)(F)F)cc1Cl)c1ccc2c(c1)C1(CCS(=O)(=O)CC1)[C@@H](C1CC1)N2S(=O)(=O)c1ccc(F)cc1,"cell-free assay, competition with immobilised ligand",1 µM,remaining binding,100%
CC[C@@H]1C(=O)N(C)c2cnc(Nc3ccc(C(=O)NC4CCN(C)CC4)cc3OC)nc2N1C1CCCC1,"enzyme activity, inhibitor",1 µM,activity vs control,77%
C[C@H](c1cccc(C#N)c1)n1cc(Cl)cc(C(N)=O)c1=N,"cell-free assay, competition with immobilised ligand",1 µM,remaining binding,65%
O=C(Nc1cnn(-c2csc(C(=O)NC3COC3)c2)c1)Nc1ccccc1Cl,"enzyme activity, inhibitor",5 µM,remaining activity,110%
